# Active and inactive are the calls of the source. The calls are words filed in the database; no cut-off is given here.
# Assays:
# Mus musculus [1] = test: Antialzheimer activity in CD1 mouse assessed as amyloid beta 38 level in brain at 30 mg/kg, po at 24 hrs by ELISA relative to control; type: functional
# Outline: (§1)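 Male CD1 SPF mice, fasted overnight, got a single oral dose of 10 or 30 mg/kg. At each time point the right brain hemisphere was homogenized in 0.4% DEA/50 mM NaCl with protease inhibitors and spun at 221300g for 50 min. The supernatant was neutralized with Tris-HCl pH 6.8. Aβ38 or Aβ42 was read by sandwich ELISA with a fluorogenic peroxidase substrate (ex 320/em 420 nm). Results are mean % change versus T = 0 h, n = 4.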
# [2] = Plasma concentration in CD1 mouse at 30 mg/kg, po at 8 hrs by LC-MS/MS analysis; type: ADME, organism-based; set-up: dose 30 mg/kg, route oral
# Outline: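 Mice received a single 10 or 30 mg/kg oral dose. Plasma was sampled at several time points up to 48 h, with EDTA plasma obtained by centrifugation at 1900g, 10 min, 4 °C. Compound was quantified by LC-MS/MS, n = 4.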
# [3] = Thermodynamic solubility in fasted state simulated intestinal fluid; type: physicochemical; conditions: read-out: Therm_solubility
# Outline: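 Thermodynamic solubility was measured in pH 4.0 and pH 7.4 buffers, 0.01 N HCl, and fasted-state and fed-state simulated intestinal fluids (FaSSIF, FeSSIF). Results are in […].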
# hERG (KCNH2) = hERG (KCNH2) (Homo sapiens, UniProt Q12809); test: Inhibition of human ERG at 3 uM by patch clamp assay
# hERG (KCNH2), sequence (Q12809 whole entry): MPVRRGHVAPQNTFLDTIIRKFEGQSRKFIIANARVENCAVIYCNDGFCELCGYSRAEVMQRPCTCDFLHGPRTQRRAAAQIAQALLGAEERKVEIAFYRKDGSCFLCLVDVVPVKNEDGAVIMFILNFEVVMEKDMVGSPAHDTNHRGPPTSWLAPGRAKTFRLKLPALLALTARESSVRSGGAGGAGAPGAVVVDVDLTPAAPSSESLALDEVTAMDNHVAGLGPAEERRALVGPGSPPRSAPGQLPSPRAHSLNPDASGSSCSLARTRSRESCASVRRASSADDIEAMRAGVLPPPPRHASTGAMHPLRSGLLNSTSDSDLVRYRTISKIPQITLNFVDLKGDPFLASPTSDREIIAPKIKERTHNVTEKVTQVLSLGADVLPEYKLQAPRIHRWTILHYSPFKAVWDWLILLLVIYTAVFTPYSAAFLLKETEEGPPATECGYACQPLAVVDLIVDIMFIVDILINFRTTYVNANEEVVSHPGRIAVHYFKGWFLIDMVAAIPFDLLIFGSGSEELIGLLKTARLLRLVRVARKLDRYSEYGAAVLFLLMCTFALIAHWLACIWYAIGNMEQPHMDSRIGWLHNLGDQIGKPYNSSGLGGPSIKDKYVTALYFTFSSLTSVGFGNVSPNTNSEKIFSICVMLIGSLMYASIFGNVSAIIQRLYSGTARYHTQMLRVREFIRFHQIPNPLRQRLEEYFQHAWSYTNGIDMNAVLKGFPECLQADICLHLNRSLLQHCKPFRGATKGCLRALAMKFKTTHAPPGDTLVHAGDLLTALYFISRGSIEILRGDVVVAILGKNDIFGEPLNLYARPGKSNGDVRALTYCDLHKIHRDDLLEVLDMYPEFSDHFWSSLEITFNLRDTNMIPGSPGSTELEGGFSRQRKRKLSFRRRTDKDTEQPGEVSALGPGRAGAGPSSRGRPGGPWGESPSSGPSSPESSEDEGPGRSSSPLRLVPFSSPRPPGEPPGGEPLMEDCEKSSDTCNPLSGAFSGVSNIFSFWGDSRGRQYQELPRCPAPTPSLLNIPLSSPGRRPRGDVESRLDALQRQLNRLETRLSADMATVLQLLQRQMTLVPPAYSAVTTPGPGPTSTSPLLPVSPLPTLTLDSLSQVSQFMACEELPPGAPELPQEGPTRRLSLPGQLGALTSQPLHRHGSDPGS
# Outline: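 Potassium membrane current was recorded with an automated patch-clamp system at 3 μM, with a vehicle control.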
# Mus musculus [4] = test: Antialzheimer activity in CD1 mouse assessed as amyloid beta 38 level in brain at 30 mg/kg, po at 8 hrs by ELISA relative to control; type: functional; outline: as §1
# [5] = Plasma concentration in beagle dog at 20 mg/kg, po at 8 hrs; type: ADME, organism-based, Canis lupus familiaris; set-up: dose 20 mg/kg, route oral
# Liver microsomes = test: Drug metabolism in human liver microsome assessed as reactive metabolite formation by gultathione-trapping assay; type: ADME
# Rattus norvegicus [6] = test: Antialzheimer activity in Sprague-Dawley rat assessed as amyloid beta 40 level in CSF at 10 mg/kg, po at 2 hrs by ELISA relative to control; type: functional
# Outline: (§2)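 Male Sprague-Dawley rats (180-220 g), fasted overnight, were given 10 mg/kg by gastric intubation as a 5 mg/mL suspension in 0.5% methocellulose. At 2, 4, 7 and 25 h, 50 μL CSF was taken from the cisterna magna under isoflurane, then brain was collected. Aβ37/38/40/42 were measured by MesoScale Discovery sandwich immunoassays. Results are mean % change versus T = 0 h, n = 5.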
# Mus musculus [7] = test: Inhibition of gamma-secretase in CD1 mouse assessed as total amyloid beta level in brain at 10 mg/kg, po at 24 hrs by ELISA relative to control; type: functional; set-up: scale not given: the % may be the effect or the level left
# Outline: (§3)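 Fasted male CD1 SPF mice were dosed orally at 10 or 30 mg/kg in 20% Captisol. Right hemisphere was homogenized in 0.4% DEA/50 mM NaCl and the high-speed supernatant neutralized. Aβtotal ELISA used N-terminal JRF/rAβ/2 capture, biotinylated 4G8 and streptavidin-peroxidase, then a fluorogenic substrate (ex 320/em 420 nm). Standards spanned 10000–0.3 pg/mL. Values are % change vs T = 0 h, n = 4.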
# Mus musculus [8] = test: Inhibition of gamma-secretase in CD1 mouse assessed as total amyloid beta level in brain at 10 mg/kg, po at 8 hrs by ELISA relative to control; type: functional; set-up: scale not given: the % may be the effect or the level left; outline: as §3
# [9] = Drug uptake in Sprague-Dawley rat brain at 10 mg/kg, po at 7 hrs by LC-MS/MS analysis; type: ADME, organism-based; set-up: dose 10 mg/kg, route oral; conditions: read-out: Drug uptake
# Outline: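 Overnight-fasted male Sprague–Dawley rats (180–220 g) were dosed 10 mg/kg by gastric intubation of a 5 mg/mL suspension in 0.5% methocellulose. Rats were anesthetized with isoflurane, CSF was taken from the cisterna magna, then they were decapitated. Brain compound levels were measured as in the mouse assay. n = 5.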
# [10] = Plasma concentration in Sprague-Dawley rat at 10 mg/kg, po at 7 hrs by LC-MS/MS analysis; type: ADME, organism-based; set-up: dose 10 mg/kg, route oral
# Outline: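 Overnight-fasted male Sprague-Dawley rats (180–220 g) were given 10 mg/kg by gastric intubation of a 5 mg/mL suspension in 0.5% methocellulose. Blood was collected after decapitation at 2, 4, 7 and 25 h under isoflurane anaesthesia. Plasma compound was measured as in the mouse assay, n = 5.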
# [11] = Drug uptake in CD1 mouse brain at 10 mg/kg, po at 8 hrs by LC-MS/MS analysis; type: ADME, organism-based; set-up: dose 10 mg/kg, route oral; conditions: read-out: Drug uptake
# Outline: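 Overnight-fasted male CD1 mice received one oral dose (10 or 30 mg/kg) in 20% Captisol. After sacrifice, the left brain hemisphere was stored at −18 °C. Compound level was quantified by a qualified LC-MS/MS method, alongside EDTA plasma spun at 1900g, 4 °C. n = 4 per time point.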
# Canis familiaris = test: Antialzheimer activity in beagle dog assessed as amyloid beta 40 level in cerebrospinal fluid at 20 mg/kg, po at 24 hrs by ELISA relative to control
# Salmonella typhimurium = test: Genotoxicity against Salmonella typhimurium by AMES 2 test; type: toxicity, organism-based; conditions: salmonella enterica subsp. enterica serovar typhimurium
# Rattus norvegicus [12] = test: Antialzheimer activity in Sprague-Dawley rat assessed as amyloid beta 38 level in CSF at 10 mg/kg, po at 25 hrs by ELISA relative to control; type: functional; outline: as §2
# [13] = Drug metabolism in human liver microsomes at 1 uM after 15 mins by ion-trap mass spectrophotometry; type: ADME, Microsome; conditions: read-out: Drug metabolism
# [14] = target: Gamma-secretase (Homo sapiens) (UniProt Q96BI3+Q9NZ42+Q8WW43+P49768+Q92542+P49810); test: Inhibition of gamma-secretase in human SK-N-BE(2) cells expressing wild type APP 695 assessed as reduction in total amyloid beta level up to 10 uM after overnight incubation by sandwich immunoassay; type: cell-based
# Outline: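 SK-N-BE(2) cells with wild-type APP695 were plated at 10⁴ cells/well in supplemented Ultraculture with test compound at several concentrations. They were incubated overnight at 37 °C, 5% CO₂. Supernatant Aβtotal was measured by AlphaLisa sandwich immunoassay (JRF/AβN/25 capture, biotinylated 4G8). Data are % of the maximum Aβtotal seen without compound.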
# Mus musculus [15] = test: Antialzheimer activity in CD1 mouse assessed as amyloid beta 38 level in brain at 10 mg/kg, po at 8 hrs by ELISA relative to control; type: functional; outline: as §1
# Cytochrome P450 2C19 = Cytochrome P450 2C19 (Homo sapiens, UniProt P33261); test: Inhibition of CYP2C19 in human liver microsomes using S-mephenytoin as substrate; type: ADME, Microsome
# Cytochrome P450 2C19, sequence (P33261 whole entry): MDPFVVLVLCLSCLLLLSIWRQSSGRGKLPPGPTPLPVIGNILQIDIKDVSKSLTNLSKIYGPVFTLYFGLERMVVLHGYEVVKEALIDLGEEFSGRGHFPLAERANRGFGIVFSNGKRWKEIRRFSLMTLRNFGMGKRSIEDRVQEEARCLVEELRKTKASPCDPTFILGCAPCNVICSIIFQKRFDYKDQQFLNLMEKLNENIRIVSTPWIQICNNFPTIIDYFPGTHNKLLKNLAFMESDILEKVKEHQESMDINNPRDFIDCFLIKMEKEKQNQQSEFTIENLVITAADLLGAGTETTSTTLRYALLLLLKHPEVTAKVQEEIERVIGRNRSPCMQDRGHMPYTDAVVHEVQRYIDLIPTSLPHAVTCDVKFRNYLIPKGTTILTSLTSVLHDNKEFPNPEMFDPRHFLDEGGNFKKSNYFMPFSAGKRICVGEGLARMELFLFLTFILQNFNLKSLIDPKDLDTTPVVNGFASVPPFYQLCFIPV
# [16] = Plasma concentration in CD1 mouse at 30 mg/kg, po at 4 hrs by LC-MS/MS analysis; type: ADME, organism-based; set-up: dose 30 mg/kg, route oral
# Outline: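 Single oral dose to overnight-fasted male CD1 mice in 20% Captisol suspension. Plasma was taken at 4 h by decapitation into EDTA tubes and spun at 1900g for 10 min at 4 °C. Compound was measured by a qualified LC-MS/MS method. Values are geometric means of at least four runs.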
# Rattus norvegicus [17] = test: Antialzheimer activity in Sprague-Dawley rat assessed as amyloid beta 37 level in brain at 10 mg/kg, po at 2 hrs by ELISA relative to control; type: functional; outline: as §2
smiles,measurement,setting,value
COc1nc(Nc2cccc3c2nc(-c2ccc(F)cc2)n3C)ccc1-n1cnc(C)c1,Activity,Mus musculus [1],101%
same,concentration at 8 h,[2],10.5 µM
same,solubility thermodynamic,[3],3 µg/mL
same,inhibition at 3 µM,hERG (KCNH2),30%
same,Activity,Mus musculus [4],156%
same,concentration at 8 h,[5],1.7 µM
same,Drug metabolism,Liver microsomes,Not Active
same,Activity,Rattus norvegicus [6],60%
same,Activity,Mus musculus [7],94%
same,Activity,Mus musculus [8],86%
same,concentration at 7 h,[9],2 µM
same,concentration at 7 h,[10],4 µM
same,concentration at 8 h,[11],1.9 µM
same,Activity,Canis familiaris,113%
same,Activity,Salmonella typhimurium,Non-toxic
same,Activity,Rattus norvegicus [12],110%
same,"metabolised at 0.25 h, 1 µM",[13],6%
same,inhibition,[14],inactive
same,Activity,Mus musculus [15],124%
same,IC50,Cytochrome P450 2C19,3.5 µM
same,concentration at 4 h,[16],19.5 µM
same,Activity,Rattus norvegicus [17],502%
